Measurements reported in ChEMBL document CHEMBL1138053, “Design, synthesis, and structure-activity relationships of thieno[2,3-b]pyridin-4-one derivatives as a novel class of potent, orally active, non-peptide luteinizing hormone-releasing hormone receptor antagonists” (J Med Chem, 2006).
pIC50: −log10 of the molar value.

Molecular target: T1, Gonadotropin-releasing hormone receptor (Homo sapiens, UniProt P30968)
T1 sequence (P30968 whole entry): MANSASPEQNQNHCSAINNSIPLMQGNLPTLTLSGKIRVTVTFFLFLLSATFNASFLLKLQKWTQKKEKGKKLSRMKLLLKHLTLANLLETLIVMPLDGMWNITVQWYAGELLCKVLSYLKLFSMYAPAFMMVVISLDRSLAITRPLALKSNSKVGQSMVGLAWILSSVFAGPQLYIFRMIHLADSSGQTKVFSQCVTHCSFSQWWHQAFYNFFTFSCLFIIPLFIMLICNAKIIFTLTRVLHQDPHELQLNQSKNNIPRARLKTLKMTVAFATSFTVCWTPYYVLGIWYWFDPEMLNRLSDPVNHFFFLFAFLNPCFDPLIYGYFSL
Assay: Inhibition of [125I]leuprorelin binding to human recombinant LHRH receptor expressed in CHO cells
Type: cell-based
Settings: not given

SMILES | pIC50
CCOC(=O)c1cn(Cc2ccccc2[N+](=O)[O-])c2sc(-c3ccc(OC)cc3)c(CN(C)Cc3ccccc3)c2c1=O | 7.00
CC(C)C(=O)c1cn(Cc2c(F)cccc2F)c2sc(-c3ccc(NC(=O)CN)cc3)c(CN(C)Cc3ccccc3)c2c1=O | 8.05
CCOC(=O)c1cn(Cc2ccccc2OC)c2sc(-c3ccc(OC)cc3)c(CN(CC)Cc3ccccc3)c2c1=O | 6.52
CCOC(=O)c1cn(Cc2ccccc2F)c2sc(-c3ccc(NC(=O)c4ccccc4)cc3)c(CN(C)Cc3ccccc3)c2c1=O | 9.00
CCOC(=O)c1cnc2sc(-c3ccc(OC)cc3)c(CN(C)Cc3ccccc3)c2c1O | < 4.70
CCOC(=O)c1cn(Cc2ccccc2OC)c2sc(-c3ccc(OC)cc3)c(CNCc3ccccc3)c2c1=O | 5.70
CCOC(=O)c1cn(Cc2ccc(F)cc2)c2sc(-c3ccc(OC)cc3)c(CN(C)Cc3ccccc3)c2c1=O | 6.40
CCOC(=O)c1cn(Cc2ccccc2F)c2sc(-c3ccc(N)cc3)c(CN(C)Cc3ccccc3)c2c1=O | 7.40
CCOC(=O)c1cn(Cc2ccc(OC)cc2)c2sc(-c3ccc(OC)cc3)c(CN(C)Cc3ccccc3)c2c1=O | 6.52
CCOC(=O)c1cn(Cc2cccc(OC)c2)c2sc(-c3ccc(OC)cc3)c(CN(C)Cc3ccccc3)c2c1=O | 6.40
CCC(=O)Nc1ccc(-c2sc3c(c2CN(C)Cc2ccccc2)c(=O)c(C(=O)NC(C)C)cn3Cc2c(F)cccc2F)cc1 | 8.10
CCOC(=O)c1cn(Cc2ccccc2OC)c2sc(-c3ccc(OC)cc3)c(C)c2c1=O | 5.00
CCOC(=O)c1cn(C)c2sc(-c3ccc(OC)cc3)c(CN(C)Cc3ccccc3)c2c1=O | 5.30
CCOC(=O)c1cn(Cc2ccccc2)c2sc(-c3cccc(OC)c3)c(CN(C)Cc3ccccc3)c2c1=O | 6.30
CCOC(=O)c1cn(Cc2ccccc2OC)c2sc(-c3ccc(OC)cc3)c(CN(Cc3ccccc3)C(C)=O)c2c1=O | 5.15
CCOC(=O)c1cn(Cc2ccccc2)c2sc(-c3ccc(NC(=O)C(C)C)cc3)c(CN(C)Cc3ccccc3)c2c1=O | 9.22
CCOC(=O)c1cn(Cc2ccccc2)c2sc(-c3ccc(OC)cc3)c(CN(C)Cc3ccccc3)c2c1=O | 6.70
CCOC(=O)c1cn(Cc2ccccc2OC)c2sc(-c3ccc(OC)cc3)c(CN(C)C)c2c1=O | 6.30
CCOC(=O)c1cn(Cc2ccccc2F)c2sc(-c3ccc(OC)cc3)c(CN(C)Cc3ccccc3)c2c1=O | 7.52
CCOC(=O)c1cn(Cc2ccccc2F)c2sc(-c3ccc(NC(C)=O)cc3)c(CN(C)Cc3ccccc3)c2c1=O | 8.70
CCOC(=O)c1cn(Cc2ccccc2F)c2sc(-c3ccc(NC(=O)Nc4ccccc4)cc3)c(CN(C)Cc3ccccc3)c2c1=O | 7.52
CCOC(=O)c1cn(Cc2ccccc2OC)c2sc(-c3ccccc3)c(CN(C)Cc3ccccc3)c2c1=O | 6.70
CCOC(=O)c1cn(Cc2ccccc2F)c2sc(-c3ccc(NC(=O)CC)cc3)c(CN(C)Cc3ccccc3)c2c1=O | 9.40
CCOC(=O)c1cn(Cc2ccccc2C#N)c2sc(-c3ccc(OC)cc3)c(CN(C)Cc3ccccc3)c2c1=O | 7.00
CCOC(=O)c1cn(Cc2ccccc2F)c2sc(-c3ccc(N(C)C(=O)NC)cc3)c(CN(C)Cc3ccccc3)c2c1=O | 8.70
CCOC(=O)c1cn(Cc2cccc(F)c2)c2sc(-c3ccc(OC)cc3)c(CN(C)Cc3ccccc3)c2c1=O | 6.52
CCOC(=O)c1cn(Cc2ccccc2OC)c2sc(-c3ccccc3OC)c(CN(C)Cc3ccccc3)c2c1=O | 6.15

Next, values leading:

pIC50 | SMILES
9.40 | CC(C)C(=O)Nc1ccc(-c2sc3c(c2CN(C)Cc2ccccc2)c(=O)c(C(O)C(C)C)cn3Cc2c(F)cccc2F)cc1 (stereo unspecified)
9.40 | CCC(=O)c1cn(Cc2c(F)cccc2F)c2sc(-c3ccc(NC(=O)C(C)C)cc3)c(CN(C)Cc3ccccc3)c2c1=O
9.70 | CCOC(=O)c1cn(Cc2c(F)cccc2F)c2sc(-c3ccc(NC(=O)C(C)C)cc3)c(CN(C)Cc3ccccc3)c2c1=O
9.70 | CC(C)C(=O)c1cn(Cc2c(F)cccc2F)c2sc(-c3ccc(NC(=O)CO)cc3)c(CN(C)Cc3ccccc3)c2c1=O
9.70 | CC(C)C(=O)c1cn(Cc2c(F)cccc2F)c2sc(-c3ccc(NC(=O)C(C)(C)O)cc3)c(CN(C)Cc3ccccc3)c2c1=O
9.70 | CC(C)C(=O)Nc1ccc(-c2sc3c(c2CN(C)Cc2ccccc2)c(=O)c(C(=O)C(C)C)cn3Cc2c(F)cccc2F)cc1
10.00 | CC(C)C(=O)Nc1ccc(-c2sc3c(c2CN(C)Cc2ccccc2)c(=O)c(C(=O)c2ccccc2)cn3Cc2c(F)cccc2F)cc1
10.00 | CNC(=O)Nc1ccc(-c2sc3c(c2CN(C)Cc2ccccc2)c(=O)c(C(=O)C(C)C)cn3Cc2c(F)cccc2F)cc1
10.00 | CC(C)C(=O)c1cn(Cc2c(F)cccc2F)c2sc(-c3ccc(NC(=O)C4(O)CC4)cc3)c(CN(C)Cc3ccccc3)c2c1=O
10.00 | CCOC(=O)c1cn(Cc2c(F)cccc2F)c2sc(-c3ccc(NC(=O)CC)cc3)c(CN(C)Cc3ccccc3)c2c1=O
10.15 | CCOC(=O)c1cn(Cc2ccccc2F)c2sc(-c3ccc(NC(=O)NC)cc3)c(CN(C)Cc3ccccc3)c2c1=O
10.22 | CCOC(=O)c1cn(Cc2c(F)cccc2F)c2sc(-c3ccc(NC(=O)NC)cc3)c(CN(C)Cc3ccccc3)c2c1=O

Same assay, conditions: cho

pIC50 | SMILES
7.52 | CCOC(=O)c1cn(Cc2ccccc2F)c2sc(-c3ccc(OC)cc3)c(CN(C)Cc3ccccc3)c2c1=O

Molecular target: T2, Gonadotropin-releasing hormone receptor (Rattus norvegicus, UniProt P30969)
T2 sequence (P30969 whole entry): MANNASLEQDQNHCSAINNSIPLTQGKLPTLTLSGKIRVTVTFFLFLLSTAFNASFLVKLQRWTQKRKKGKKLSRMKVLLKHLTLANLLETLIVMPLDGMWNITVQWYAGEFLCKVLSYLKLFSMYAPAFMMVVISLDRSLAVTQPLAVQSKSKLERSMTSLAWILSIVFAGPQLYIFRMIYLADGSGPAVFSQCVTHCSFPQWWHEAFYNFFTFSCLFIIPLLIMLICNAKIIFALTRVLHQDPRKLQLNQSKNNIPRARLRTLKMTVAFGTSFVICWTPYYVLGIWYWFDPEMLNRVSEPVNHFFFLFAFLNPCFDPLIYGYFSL
Assay: Inhibition of [125I]leuprorelin binding to rat anterior pituitary LHRH receptor
Settings: not given

pIC50 | SMILES
6.70 | CNC(=O)Nc1ccc(-c2sc3c(c2CN(C)Cc2ccccc2)c(=O)c(C(=O)C(C)C)cn3Cc2c(F)cccc2F)cc1
6.82 | CC(C)C(=O)c1cn(Cc2c(F)cccc2F)c2sc(-c3ccc(NC(=O)C4(O)CC4)cc3)c(CN(C)Cc3ccccc3)c2c1=O

Tested on: not listed separately
Assay: Distribution coefficient, log D of the compound
Settings: octanol/water

logD | SMILES
6.33 | CC(C)C(=O)Nc1ccc(-c2sc3c(c2CN(C)Cc2ccccc2)c(=O)c(C(=O)C(C)C)cn3Cc2c(F)cccc2F)cc1

Molecular target: T3, Gonadotropin-releasing hormone receptor (Homo sapiens) (UniProt P30968)
T3 sequence (whole entry): T1 sequence (P30968 whole entry)
Assay: Inhibition of [125I]leuprorelin binding to human recombinant LHRH receptor at 20 uM
Settings: not given
Method in brief: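 Membranes (0.2 mg/mL) from CHO cells stably expressing cloned human LHRH receptor, incubated 60 min at 25 °C with [125I]leuprorelin and test compound in Tris buffer pH 7.5 containing EDTA, BSA, NaN3 and protease inhibitors. Bound ligand separated by filtration on PEI-coated glass-fibre filters. Nonspecific binding taken with 1 µM unlabelled leuprorelin.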

inhibition [%] | SMILES
42 | CCOC(=O)c1cn(Cc2ccccc2OC)c2sc(-c3ccc(OC)cc3)c(CNc3ccccc3)c2c1=O

Molecular target: T1, Gonadotropin-releasing hormone receptor
Assay: Inhibition of LHRH-stimulated arachidonic acid release in CHO cells expressing human LHRH receptor
Type: functional, cell-based
Settings: not given
Method in brief: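 CHO cells stably expressing human or monkey LHRH receptor, seeded at 4 × 10⁴ cells/well and cultured 1 day, then labelled 1 day with [³H]arachidonic acid (11 kBq/well). Washed in DMEM with 20 mM HEPES and 0.2% BSA, preincubated with compound 60 min at 37 °C, then stimulated with LHRH (1 nM) for 40 min at 37 °C.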

pIC50 | SMILES
10.15 | CNC(=O)Nc1ccc(-c2sc3c(c2CN(C)Cc2ccccc2)c(=O)c(C(=O)C(C)C)cn3Cc2c(F)cccc2F)cc1
10.00 | CC(C)C(=O)c1cn(Cc2c(F)cccc2F)c2sc(-c3ccc(NC(=O)C4(O)CC4)cc3)c(CN(C)Cc3ccccc3)c2c1=O
